Assay results as given in ChEMBL document CHEMBL3098017, “Discovery and in Vivo Evaluation of Potent Dual CYP11B2 (Aldosterone Synthase) and CYP11B1 Inhibitors” (ACS Med Chem Lett, 2013).

Legend:
[1] = target: T1, Cytochrome P450 11B2, mitochondrial (Homo sapiens, UniProt P19099); assay: Inhibition of CYP11B2 in human NCI-H295R cells assessed as inhibition of angiotensin-2-induced aldosterone production after 24 hrs by RIA; type: cell-based
T1 sequence (P19099 whole entry): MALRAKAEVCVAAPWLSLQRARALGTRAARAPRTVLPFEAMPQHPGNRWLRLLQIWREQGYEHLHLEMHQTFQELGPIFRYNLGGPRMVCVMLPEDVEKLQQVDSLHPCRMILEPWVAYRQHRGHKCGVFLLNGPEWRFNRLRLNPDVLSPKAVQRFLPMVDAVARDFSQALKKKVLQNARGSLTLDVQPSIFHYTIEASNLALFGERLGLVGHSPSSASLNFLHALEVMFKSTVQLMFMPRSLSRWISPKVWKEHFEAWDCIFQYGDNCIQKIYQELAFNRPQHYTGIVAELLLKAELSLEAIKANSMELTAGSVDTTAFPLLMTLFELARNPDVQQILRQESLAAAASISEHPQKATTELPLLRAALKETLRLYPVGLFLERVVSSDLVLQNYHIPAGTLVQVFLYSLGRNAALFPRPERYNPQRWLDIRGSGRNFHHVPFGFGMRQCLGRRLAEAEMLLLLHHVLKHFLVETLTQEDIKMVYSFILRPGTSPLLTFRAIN

Rattus norvegicus [2] = assay: Reduction of angiotensin 2-stimulated plasma aldosterone time-weighted average (0 to 8 hrs) in Sprague-Dawley rat at 1 mg/kg, po; type: functional; set-up: scale not given: the % may be the effect or the level left
Outline: (§1)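 Angiotensin-II infusion in Sprague–Dawley rats (n = 3) raised baseline plasma aldosterone; oral dosing in corn starch/water or HCl (1.5 equiv of 1 N)/cornstarch/water; plasma sampled at set times; time-weighted average drug level 0–8 h; time-weighted average % fall in plasma aldosterone from baseline.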

[3] = target: T1, Cytochrome P450 11B2, mitochondrial; assay: Inhibition of human recombinant CYP11B2 using 11-deoxycorticosterone as substrate by cell-based assay
Aromatase = target: T2, Aromatase (Homo sapiens, UniProt P11511)
T2 sequence (P11511 whole entry): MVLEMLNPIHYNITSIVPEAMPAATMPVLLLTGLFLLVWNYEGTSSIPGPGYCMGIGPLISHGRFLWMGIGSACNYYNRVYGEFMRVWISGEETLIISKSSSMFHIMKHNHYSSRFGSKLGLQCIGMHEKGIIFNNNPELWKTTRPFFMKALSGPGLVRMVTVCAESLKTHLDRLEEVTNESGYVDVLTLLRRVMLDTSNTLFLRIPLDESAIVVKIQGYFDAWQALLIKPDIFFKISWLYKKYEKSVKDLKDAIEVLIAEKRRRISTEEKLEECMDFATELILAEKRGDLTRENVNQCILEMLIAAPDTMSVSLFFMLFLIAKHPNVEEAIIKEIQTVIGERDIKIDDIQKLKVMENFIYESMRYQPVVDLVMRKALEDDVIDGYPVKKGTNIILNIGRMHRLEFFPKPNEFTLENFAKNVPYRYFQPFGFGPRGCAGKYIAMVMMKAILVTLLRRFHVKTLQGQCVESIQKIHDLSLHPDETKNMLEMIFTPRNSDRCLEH

[4] = target: T3, Cytochrome P450 11B1, mitochondrial (Homo sapiens, UniProt P15538); assay: Inhibition of human recombinant CYP11B1 using 11-deoxycortisol as substrate by cell-based assay
T3 sequence (P15538 whole entry): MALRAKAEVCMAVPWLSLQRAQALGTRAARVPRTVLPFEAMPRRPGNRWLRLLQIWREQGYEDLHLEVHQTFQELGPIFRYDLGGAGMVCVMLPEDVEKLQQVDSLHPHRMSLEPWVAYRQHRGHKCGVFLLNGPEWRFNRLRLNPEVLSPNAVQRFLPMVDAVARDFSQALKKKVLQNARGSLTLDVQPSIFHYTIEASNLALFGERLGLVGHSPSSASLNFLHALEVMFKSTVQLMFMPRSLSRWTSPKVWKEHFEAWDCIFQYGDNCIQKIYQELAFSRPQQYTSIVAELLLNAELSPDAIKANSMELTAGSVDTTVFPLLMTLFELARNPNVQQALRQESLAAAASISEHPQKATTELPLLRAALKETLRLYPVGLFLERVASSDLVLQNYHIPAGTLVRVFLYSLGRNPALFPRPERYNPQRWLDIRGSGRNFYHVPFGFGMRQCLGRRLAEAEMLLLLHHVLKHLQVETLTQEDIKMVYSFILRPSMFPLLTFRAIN

[5] = Oral bioavailability in Sprague-Dawley rat at 1 mg/kg; type: ADME, organism-based; conditions: in vivo
Outline: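 Sprague–Dawley rats (n = 3), oral dose in corn starch/water or HCl (1.5 equiv of 1 N)/cornstarch/water; %F calculated against a 0.3 mg/kg intra-arterial dose.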

Rattus norvegicus [6] = assay: Time-weighted average (0 to 8 hrs) in Sprague-Dawley rat at 1 mg/kg, po; type: ADME, organism-based; set-up: dose 1 mg/kg, route oral; conditions: in vivo; outline: as §1
CYP19 (aromatase) = target: T4, CYP19 (aromatase) (Homo sapiens, UniProt P11511); assay: Inhibition of human CYP19 at 1 uM preincubated for 10 mins followed by protein addition measured after 90 mins by fluorimetric analysis relative to control
T4 sequence (P11511 whole entry): T2 sequence (P11511 whole entry)

[7] = target: T5, Cytochrome P450 11B2, mitochondrial (Rattus norvegicus, UniProt P30099); assay: Inhibition of rat recombinant CYP11B2 using 11-deoxycorticosterone as substrate by cell-based assay
T5 sequence (P30099 whole entry): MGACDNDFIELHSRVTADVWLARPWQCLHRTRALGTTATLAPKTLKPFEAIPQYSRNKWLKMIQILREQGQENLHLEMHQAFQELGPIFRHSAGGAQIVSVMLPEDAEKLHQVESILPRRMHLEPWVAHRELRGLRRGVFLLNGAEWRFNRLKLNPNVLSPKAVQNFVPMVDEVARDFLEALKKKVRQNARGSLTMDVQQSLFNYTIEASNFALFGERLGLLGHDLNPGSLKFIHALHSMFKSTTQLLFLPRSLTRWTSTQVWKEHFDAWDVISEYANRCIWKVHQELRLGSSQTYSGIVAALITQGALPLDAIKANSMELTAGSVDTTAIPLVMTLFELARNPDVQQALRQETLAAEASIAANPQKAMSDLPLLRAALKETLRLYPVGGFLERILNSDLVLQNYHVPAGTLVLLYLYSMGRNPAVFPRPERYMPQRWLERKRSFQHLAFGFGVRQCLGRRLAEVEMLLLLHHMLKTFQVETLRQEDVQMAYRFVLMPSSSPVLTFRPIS

[8] = target: T6, Cytochrome P450 11B1, mitochondrial (Rattus norvegicus, UniProt P15393); assay: Inhibition of rat recombinant CYP11B1 using 11-deoxycortisol as substrate by cell-based assay
T6 sequence (P15393 whole entry): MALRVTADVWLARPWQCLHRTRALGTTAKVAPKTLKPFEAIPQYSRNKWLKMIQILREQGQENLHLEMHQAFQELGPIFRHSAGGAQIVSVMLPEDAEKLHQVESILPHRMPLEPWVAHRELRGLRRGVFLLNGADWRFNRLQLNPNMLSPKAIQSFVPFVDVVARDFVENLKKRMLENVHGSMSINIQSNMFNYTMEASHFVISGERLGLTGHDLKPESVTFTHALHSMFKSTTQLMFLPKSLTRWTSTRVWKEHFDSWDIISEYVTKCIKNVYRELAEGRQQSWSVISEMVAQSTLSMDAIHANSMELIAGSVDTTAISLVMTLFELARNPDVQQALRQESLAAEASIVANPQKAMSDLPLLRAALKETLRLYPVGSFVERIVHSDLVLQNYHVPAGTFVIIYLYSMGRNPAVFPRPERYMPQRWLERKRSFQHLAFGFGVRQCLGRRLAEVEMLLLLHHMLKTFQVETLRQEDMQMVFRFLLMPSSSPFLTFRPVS

Cytochrome P450 2D6 = Cytochrome P450 2D6 (Homo sapiens, UniProt P10635)
Cytochrome P450 2D6, sequence (P10635 whole entry): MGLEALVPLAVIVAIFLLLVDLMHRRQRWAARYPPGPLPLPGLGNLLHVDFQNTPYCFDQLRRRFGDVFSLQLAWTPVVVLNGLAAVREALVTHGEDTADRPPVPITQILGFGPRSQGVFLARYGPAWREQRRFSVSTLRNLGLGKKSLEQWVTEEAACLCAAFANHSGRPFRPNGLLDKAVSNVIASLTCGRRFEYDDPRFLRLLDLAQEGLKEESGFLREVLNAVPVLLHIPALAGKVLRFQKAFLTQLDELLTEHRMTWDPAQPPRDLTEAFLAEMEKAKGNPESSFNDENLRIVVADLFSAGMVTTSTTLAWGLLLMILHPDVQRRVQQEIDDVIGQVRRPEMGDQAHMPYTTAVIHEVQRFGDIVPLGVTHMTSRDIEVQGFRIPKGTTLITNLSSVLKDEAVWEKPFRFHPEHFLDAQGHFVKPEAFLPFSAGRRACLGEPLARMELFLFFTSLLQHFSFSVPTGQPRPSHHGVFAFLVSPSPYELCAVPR

Cytochrome P450 2C9 = Cytochrome P450 2C9 (Homo sapiens, UniProt P11712)
Cytochrome P450 2C9, sequence (P11712 whole entry): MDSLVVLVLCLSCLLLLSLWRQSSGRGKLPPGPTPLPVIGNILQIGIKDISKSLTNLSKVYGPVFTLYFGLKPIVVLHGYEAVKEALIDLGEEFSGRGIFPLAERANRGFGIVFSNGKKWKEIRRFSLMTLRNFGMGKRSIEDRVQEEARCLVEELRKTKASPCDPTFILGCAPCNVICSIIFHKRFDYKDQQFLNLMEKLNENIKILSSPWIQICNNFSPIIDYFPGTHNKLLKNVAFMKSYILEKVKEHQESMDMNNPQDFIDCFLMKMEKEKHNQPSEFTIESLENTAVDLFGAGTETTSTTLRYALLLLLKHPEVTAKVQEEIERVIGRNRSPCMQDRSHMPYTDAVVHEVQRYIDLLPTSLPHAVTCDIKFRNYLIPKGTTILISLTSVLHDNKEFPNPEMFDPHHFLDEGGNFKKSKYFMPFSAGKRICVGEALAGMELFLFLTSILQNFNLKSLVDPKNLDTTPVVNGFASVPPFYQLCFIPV

Compound | IC50 [1] [nM] | bioavailability [5] [%] | Cave (Rattus norvegicus [6]) [nM] | inhibition at 1.5 h, 1 µM (CYP19 (aromatase)) [%] | Activity (Rattus norvegicus [2]) [%] | further results
N#Cc1ccc([C@H]2CCCCc3cncn32)c(F)c1 | 42 |  |  |  | 69 | IC50 [3]: 3.2 nM; IC50 (Aromatase): 1100 nM; IC50 [4]: 7.2 nM
COc1cc(C#N)ccc1[C@H]1CCc2cncn21 | 5 | 18 | 33 | 80 | 50 | 
Cc1cc(C#N)ccc1C1CCCc2cncn21 (racemic) | 464 |  |  | 100 |  | 
COc1cc(C#N)ccc1C1CCCc2cncn21 (racemic) | 390 |  |  | 100 |  | 
COC(=O)[C@]1(c2ccc(C#N)cc2F)CCc2cncn21 | 351 |  |  |  |  | 
N#Cc1ccc([C@H]2CCCCc3cncn32)c(-c2ccc(F)cc2)c1 | 1 | 1 | 6 |  | 66 | IC50 [3]: 0.4 nM; IC50 [7]: 1 nM; IC50 [4]: 0.3 nM; IC50 [8]: 0.3 nM
COC(=O)[C@]1(c2ccc(C#N)cc2OC)CCc2cncn21 | 3 |  |  |  |  | 
c1ccc(-c2ccccc2[C@H]2CCc3cncn32)cc1 | 441 |  |  |  |  | 
c1ccc(-c2ccccc2[C@H]2CCCCc3cncn32)cc1 | 2 | < 1 | 4 |  | 27 | 
N#Cc1ccc([C@H]2CCc3cncn32)c(F)c1 [OSILODROSTAT] |  | 42 | 377 |  | 65 | IC50 (Cytochrome P450 2D6): > 10000 nM; IC50 (Cytochrome P450 2C9): > 10000 nM; IC50 [7]: 111 nM
N#Cc1ccc(C2CCCc3cncn32)c(Cl)c1 (racemic) | 792 |  |  | 99 |  | 
COc1cc(C#N)ccc1[C@H]1CCCCc2cncn21 | 520 |  |  |  |  | 
COC(=O)[C@]1(c2ccc(C#N)cc2Cl)CCc2cncn21 | 17 | 1 | 6 |  | 81 | IC50 (Aromatase): 50 nM
N#Cc1ccc([C@H]2CCCc3cncn32)c(F)c1 | 87 |  |  | 20 |  | 
COc1cc(C#N)ccc1[C@@]1(C(=O)N(C)Cc2ccc(F)cc2)CCc2cncn21 | 5 | 8 | 15 | 45 | 35 | 
Fc1ccc(-c2ccccc2[C@H]2CCc3cncn32)cc1 | 140 |  |  |  |  | 
c1ccc(-c2ccccc2[C@H]2CCCc3cncn32)cc1 | 37 |  |  |  |  | 

The remaining molecules from weak to strong by IC50 [1], led by results:

IC50 [1] [nM] | bioavailability [5] [%] | Cave (Rattus norvegicus [6]) [nM] | inhibition at 1.5 h, 1 µM (CYP19 (aromatase)) [%] | Compound | Activity (Rattus norvegicus [2]) [%] | further results
56 |  |  |  | N#Cc1ccc([C@H]2CCCc3cncn32)c(-c2ccccc2)c1 |  | 
16 |  |  | 100 | N#Cc1ccc([C@H]2CCCCc3cncn32)c(Cl)c1 |  | 
13 | 59 | 152 |  | N#Cc1ccc([C@H]2CCc3cncn32)c(Cl)c1 | 51 | 
10 |  |  | 47 | N#Cc1ccc([C@H]2CCc3cncn32)c(Br)c1 |  | 
8 |  |  | 87 | Cc1cc(C#N)ccc1[C@H]1CCc2cncn21 |  | IC50 [3]: 0.9 nM; IC50 [7]: 24 nM; IC50 [4]: 1.5 nM; IC50 [8]: 386 nM
2 | 8 | 152 |  | Fc1ccc(-c2ccccc2[C@H]2CCCCc3cncn32)cc1 | 73 | 
1.5 |  |  | 95 | N#Cc1ccc([C@@]2(C(=O)OCc3ccc(F)cc3)CCc3cncn32)c(Cl)c1 |  | IC50 [3]: 3.8 nM; IC50 [4]: < 0.1 nM
